The record followed here is the EternaBench riboswitch data.

The data set relates to MS2 coat protein. The data set can be described thus: apparent Kd, MS2 coat protein; higher = weaker binding; RNA-MaP array. The method in brief: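 Apparent Kd values come from the median of binding-curve fits to single clusters. To obtain them, designed RNAs transcribed on an Illumina sequencing chip from sequenced DNA templates were incubated at room temperature with fluorescently labeled MS2 coat protein at 1.5 nM to 3 μM, with or without input ligand, for 0.8–1.5 h at the lowest and 10–20 min at the highest concentrations. Designs measured on fewer than 10 clusters were excluded.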

Where [1] appears, read: designed as: ON switch for flavin mononucleotide, no ligand.
[2] abbreviates: ligand present: flavin mononucleotide, designed as: ON switch for flavin mononucleotide.
[3] abbreviates: designed as: OFF switch for flavin mononucleotide, no ligand.
Where [4] appears, read: ligand present: flavin mononucleotide, designed as: OFF switch for flavin mononucleotide.
Where [5] appears, read: designed as: OFF switch for theophylline, no ligand.
Setting [6] is: ligand present: theophylline, designed as: OFF switch for theophylline.
Setting [7] is: designed as: ON switch for tryptophan, no ligand.
The mark [8] stands for this setting: ligand present: tryptophan, designed as: ON switch for tryptophan.

As usually defined, the apparent Kd is a dissociation constant that holds for the conditions of the assay.

As for “UUAGUGGAACGGAAGGAUAUGAGCCACCCUACAUGAGGAUCACCCAUGUGAGCGUUGGCAGCGCAUCAGAAGGUCCUCCUACGAGU”, the “apparent Kd” value under setting [1] turned out to be 0.00663 µM and the “apparent Kd” value under setting [2] turned out to be 0.0059 µM.
“GCGACUCUCGUGAAGCGACAUGAGGAUCACCCAUGUAACACUAGAAGGAGGCACGAUACGAUGUCCUAGGAUAUAGACACGGCU”: the “apparent Kd” value runs as follows: under setting [3], 0.0278 µM; under setting [4], 0.0265 µM.
The corresponding values for “UUGGUCCACAGACAUGAGGAUCACCCAUGUAGUAGUUGAAUGAGAAGGGCACUGGCUUGUCAGGUGCAGGAUAUCAGUCUAUGU” are 0.118 µM and 0.106 µM.
The corresponding values for “CGAGUGUGAGGAUAUCAGUUCAAUAGGGCUACGCCGUGUCGUGAGAAGGCACAUGAGGAUCACCCAUGUAAUAA” are 0.0583 µM and 0.122 µM.
On to “CCAGCCCUUCUAGAUACCAGCUUUCAAUAUAAGACAACUCACAUGAGGAUCACCCAUGUUAGCCCUUGGCAGCUAAGAUCCACAA”, for which the “apparent Kd” value worked out at 0.0521 µM under setting [5] and 0.0573 µM under setting [6].
In the case of “CACUGACAUGAGGAUCACCCAUGUAUGCUCGACCAAGGAUAUUGAUCAGACAAGCAUACGCAAGAAGGUGGUGAGA”, the “apparent Kd” value was determined as 0.222 µM under setting [1] and 0.105 µM under setting [2].
The corresponding values for “CAAACAUUAUCAGGAUAUGUGCAAGAUCCGACAUGAGGAUCACCCAUGUUGCGGCAUCUCGGUUGACAGAAGGGAUCAUCGCCU” are 0.0112 µM and 0.0101 µM.
As for “AUAAGUAUAGGAUAUACAGGUAAGCGUUCUUACCGAUCCAGACAUGAGGAUCACCCAUGUAGAAGGAUACGUCU”, the “apparent Kd” value was 0.00818 µM under setting [3] and 0.00787 µM under setting [4].
“CAAUAUUUCCAGAAGGGCAAGCUAACACCAACUGCAGGAUAUGGUUUCAUACAACAUGAGGAUCACCCAUGUGGCACAGGUUCC”: the “apparent Kd” value under setting [1] is 0.0186 µM and the “apparent Kd” value under setting [2] was 0.0172 µM.
For the sequence “UAAAUACAUGAGGAUCACCCAUGUUUGGAUACCAGAUAUGACAUUAUCCCUUGGCAGCCAUUCGUUCCAAAUGCUAUUGUGAAGG”, the “apparent Kd” value reads like this: (designed as: ON switch for theophylline, no ligand) 0.0225 µM; (ligand present: theophylline, designed as: ON switch for theophylline) 0.031 µM.
Regarding “GACAUGAGGAUCACCCAUGUGAAGCAUGGUGGGCGCUCGUCCUAGGAUAUCUGCAAGUAGCUAGGAGAGAAGGAGGUAGCCAAA”, the “apparent Kd” value reads like this: under setting [3], 0.0763 µM; under setting [4], 0.0576 µM.
Regarding “GGGCAACAUGAGGAUCACCCAUGUCGUCAUGGGUUCAAUCGGAGAAGGAACGGAGUGAUAUCCAGUUAGGAUAUCCGCUACACU”, the “apparent Kd” value by setting is: under setting [3], 0.0446 µM; under setting [4], 0.044 µM.
Turning to “UCGGAAAAGAAAGGAUAUCGCAUGGAUUGUUGUCGAGAAGGUUCAAAUCGACAUGAGGAUCACCCAUGUCGAGUCCAUACUCCU”, the “apparent Kd” value reads like this: under setting [1], 0.076 µM; under setting [2], 0.0537 µM.
Consider “GACAGGACGACAUGAGGAUCACCCAUGUGUUAGCGUGGAUAGCAGGAUAUAUUAUUUAGACUCGGAUAGAAGGGCUCGGACCUA”, for which the “apparent Kd” value is 0.0183 µM under setting [3] and 0.0145 µM under setting [4].
The corresponding values for “GCUUGCUCAGAGGAUAUAGUUUCAACCACUCUACUAGAAGGCUGUACAUGAGGAUCACCCAUGUCCUUAAUCUC” are 0.0226 µM and 0.0237 µM.
On the same counts, the results for “UCUUGAGGCUAGGAUAUCAUACAUAAAAGCAACUGAGAAGGAGCCACAUGAGGAUCACCCAUGUAUCCGUUAUG” are 0.0165 µM and 0.0716 µM.
On to “AUAUCCUCAACAGGAUAUACACGUGACUAAAUGGUAGAAGGGUUAGCAGACGACAUGAGGAUCACCCAUGUUUAGGAUAAAGCG”, for which the “apparent Kd” value under setting [1] came out at 0.0107 µM and the “apparent Kd” value under setting [2] turned out to be 0.00966 µM.
For “CGAAACAUGAGGAUCACCCAUGUGUAGAUCCUGCAAGCAUAUAGAAGGUCGUCACUCCGUCACGCGAAGGAUAUAUUAAGUGCC”, the “apparent Kd” value runs as follows: under setting [3], 0.21 µM; under setting [4], 0.168 µM.
With “UUUUUAGGACAAGGAUAUUGAAUCGCACAUGAGGAUCACCCAUGUCCUCUGCAUACAGCGGACUUCAAGAAGGUGUCGACCAAU”, the “apparent Kd” value runs as follows: under setting [1], 0.971 µM; under setting [2], 0.832 µM.
For the sequence “GCUACACAUGAGGAUCACCCAUGUCAGGUCACUGAAGGAUAUAUUACUUAAUCCUGGGUCAUAGAAGGUCAAUUGC”, the “apparent Kd” value worked out at 0.0314 µM under setting [1] and 0.0219 µM under setting [2].
Turning to “CACUACAUGAGGAUCACCCAUGUCUUCCGACGAGGACCGGUACGGCCGCCACUCGAACCUCCAACUAAUACCUCAACCGUCUGAU”, the “apparent Kd” value is 0.0805 µM under setting [7] and 0.0546 µM under setting [8].
As for “GCACGGCUAGAGAAGGGAAGGUGGAAGAGAUGUGAGGGACAUGAGGAUCACCCAUGUCUUACGAUUCAGGAUAUCUGAGAGGCU”, the “apparent Kd” value was 0.0102 µM under setting [3] and 0.0103 µM under setting [4].
Take “CGUUCAGUCCAGCGGUUACAUGAGGAUCACCCAUGUUUAGAGAGAAGGGUUGGCACCAGGAUGUAACAGGAUAUCUCGCUUACG”: the “apparent Kd” value was found to be 0.171 µM under setting [1] and 0.0715 µM under setting [2].
As for “UAUCUUGAUAGAGGAUAUGAUAUUAAAGAAUAAUCAGAAGGCUAGUCAGAUCUUCUACAUGAGGAUCACCCAUGUUCGCGAACC”, the “apparent Kd” value under setting [3] was 0.211 µM and the “apparent Kd” value under setting [4] is 0.208 µM.
For the sequence “AUCGGUAAAACUCAGGAUAUAGAAAUAGACACAUGAGGAUCACCCAUGUUAACUACACAAAGAAUCUAGAAGGGAGCAGGUGUCUA”, the “apparent Kd” value is, setting by setting: under setting [1], 0.0782 µM; under setting [2], 0.0449 µM.
For “AAUGGGUGAGAUCGUUUCAACAUGAGGAUCACCCAUGUUGACAGAAGGAGGUCUAAAUAGCUACCCUAGGAUAUGUCCAUGCGA”, the “apparent Kd” value was determined as 0.0199 µM under setting [3] and 0.0319 µM under setting [4].
“AAUGCGAGACUAGGAUAUUGCAUUCAACUCGUGCAAGAAGGAGUCGUUUCAUACAUGAGGAUCACCCAUGUCCAUAUUUCUCAA”: the “apparent Kd” value is 0.0145 µM under setting [1] and 0.00744 µM under setting [2].
Take “GUUCGGCGAGGAUAUCUGCUACAGUACAUGAGGAUCACCCAUGUGGGUUAUGUCCGGUCCAGAGAAGGCGCUGCCA”: the “apparent Kd” value reads like this: under setting [3], 0.0334 µM; under setting [4], 0.0479 µM.
For “GGUUUACAUGAGGAUCACCCAUGUCCUGACAUGAGUUAGAAACAGGAUAUGGCGCAAGAAAAUGUCCAGAAGGGUUCAUAGCAA”, the “apparent Kd” value came to 0.238 µM under setting [1] and 0.0702 µM under setting [2].
As to “AUGAUGUAAGGAUAUUGCGCGAUGUUUACCAUUGGUCUGCACAAGAAGGUACAUGAGGAUCACCCAUGUGGGCC”, the “apparent Kd” value runs as follows: under setting [3], 0.0279 µM; under setting [4], 0.0399 µM.
With “CAGACGUAGAUUACAUGAGGAUCACCCAUGUCAUACCAGAUCAGAAGGGUUCUAGAGCGUACUCAACAGGAUAUGAUAAGUCCC”, the “apparent Kd” value runs as follows: under setting [1], 0.0183 µM; under setting [2], 0.0165 µM.
The corresponding values for “AAUACAAAACAUGAGGAUCACCCAUGUCCCGAGACUAAACUAAGAAGGUGACCAACCAAAAGGGUCAAGGAUAUUAGGAUCUAU” are 0.0289 µM and 0.0134 µM.
On to “AUCACUGUGAAAGAUACCAGCGCCCUACCUAUCUUCUGUUACAUGAGGAUCACCCAUGUUCGCCCUUGGCAGCUUGAGAUGGAUC”, for which the “apparent Kd” value is, setting by setting: under setting [5], 0.049 µM; under setting [6], 0.0706 µM.
Regarding “GGUACUCUGUACUAACAUGAGGAUCACCCAUGUAGGCAAACUCAGGAUAUAUUGAACACACCUAGAUAGAAGGGAGUUCGUGAU”, the “apparent Kd” value turned out to be 0.0112 µM under setting [1] and 0.00966 µM under setting [2].
Regarding “AAAGGCGUAGGAUAUACAUGAGGAUCACCCAUGUAUCACAAUAACGAGGAAUGAAAGUGUAGAAGGACGAUAAC”, the “apparent Kd” value runs as follows: under setting [3], 0.00748 µM; under setting [4], 0.0068 µM.
For the sequence “UGGUCGCAGUGAGGAUAUCCAGUCUAGGCACACGGAGAAGGCACGCGACAUGAGGAUCACCCAUGUAGACGAUAUGCUCCAGGU”, the “apparent Kd” value runs as follows: under setting [3], 0.0221 µM; under setting [4], 0.0313 µM.
On the same counts, the results for “GGACAUGAGGAUCACCCAUGUGGGAUCCACUACGGUCACGCUAGAAGGGAUGUGGGUGGCCGAUAUCAGGAUAUAGCAGUUUAG” are 0.381 µM and 0.189 µM.
On the same counts, the results for “UUUGAGGCAGGAUAUAACAUCUUUGACAUGAGGAUCACCCAUGUGGUGUCCCGGUUUUAAUUAGAAGGGCCAGGCU” are 0.692 µM and 0.727 µM.
For “UAGAGCCAGUCGGCCGCCACUCUCCAUAUGUGAGCCUUUAAGUUCUACAUGAGGAUCACCCAUGUGAGGACCGGGACCGAAUCUA”, the “apparent Kd” value runs as follows: (designed as: OFF switch for tryptophan, no ligand) 0.0603 µM; (ligand present: tryptophan, designed as: OFF switch for tryptophan) 0.0807 µM.
With “ACUAGCAUAGGAUAUCACCACAGGUACAUGAGGAUCACCCAUGUGAGACUAGCUAGCUGCUGAGAAGGAUGAAAGG”, the “apparent Kd” value reads like this: under setting [3], 0.0279 µM; under setting [4], 0.0236 µM.
For “AAAUUCGGGAUCUAGGAUAUGUGCGUUUACACAUGAGGAUCACCCAUGUCUCACAGCCGUUUACCACAGAAGGAGAAACGACCUUA”, the “apparent Kd” value by setting is: under setting [1], 0.0311 µM; under setting [2], 0.0239 µM.
On the same counts, the results for “UUCAUCAACACAGGAUAUUCCGUCACAUGAGGAUCACCCAUGUAGCGCGUAGAUUACGGGCUUUCGAAGAAGGGUGUAAAGUCC” are 0.0542 µM and 0.0433 µM.
On the same counts, the results for “GGGCCCUUCUCAUAGGAUAUACUUUAUACCACAUGAGGAUCACCCAUGUAAACAUAAUUAAGAAAGUAGAAGGAUGACGAAAAUCG” are 0.0104 µM and 0.00898 µM.
The corresponding values for “ACAUGAGGAUCACCCAUGUAAAUGAUAUGUCACCAUGAUGUUAGAAGGAAAGCGGAAAGUCAAUUUUAGGAUAUAAUGUAUUGA” are 0.0119 µM and 0.00851 µM.
Turning to “GAGAGAUAAGGAUAUCCACAACGGGACAUGAGGAUCACCCAUGUACCCUCAUUCCUCGCAGGAGAAGGUAUCAUGU”, the “apparent Kd” value runs as follows: under setting [3], 0.0224 µM; under setting [4], 0.0443 µM.
For “UUGCUCUCUUCGGCCGCCACUACACGCGAGUUGACGACUGGCGGACAUGAGGAUCACCCAUGUCAUAGGACCGGGAAUCACGCUG”, the “apparent Kd” value by setting is: under setting [7], 0.0134 µM; under setting [8], 0.0138 µM.
Regarding “GCACCUAGGUCAGGAUAUCAAAAUGUCAUACAUGAGGAUCACCCAUGUGUCGUUAAGUAACACUGUGAGAAGGGACAACUUGAA”, the “apparent Kd” value by setting is: under setting [3], 0.0103 µM; under setting [4], 0.00882 µM.
